Several values for one entry are separate records, joined by “and”; a condition that tells them apart may be missing. Equal values may be shown once.
Assays:
Acanthocheilonema viteae [1] = test: Antifilarial activity as percent of surviving A. viteae in Mastomys coucha sterlized after an intraperitoneal dose of 50 mg/kg (for 5 days).; assay type: functional
How it was run: (§1)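 Acanthocheilonema viteae infection in Mastomys coucha; compounds given as fine suspensions in 1% Tween 80 for 5 consecutive days, 50 mg/kg ip and/or 200 mg/kg orally. Micro- and macrofilaricidal action and sterilisation of surviving female worms were scored. Two to three animals per dose level, with at least two replicate experiments.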

Acanthocheilonema viteae [2] = test: In vivo anti-filarial (microfilaricidal) activity at an ip dose of 50 mg/kg (for 5 days) against A. viteae in Mastomys coucha.; assay type: functional; conditions: route intraperitoneal; how it was run: as §1
Acanthocheilonema viteae [3] = test: In vivo anti-filarial (macrofilaricidal) activity at an ip dose of 50 mg/kg (for 5 days) against A. viteae in Mastomys coucha.; assay type: functional; conditions: route intraperitoneal
How it was run: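 Infected *Mastomys coucha* were dosed for 5 consecutive days, either 50 mg/kg ip or 200 mg/kg orally. Compounds were given as fine suspensions in 1% Tween 80. Each dose level used two to three animals, with at least two replicates to confirm activity. Micro- and macrofilaricidal action was scored by the cited earlier method.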

Mus musculus [4] = test: In vivo anti-filarial (maf-macrofilaricidal) activity at an po dose of 250 mg/kg (for 5 days) against Brugia malayi; assay type: functional
How it was run: (§2)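 Male *Mastomys* infected at 6 weeks old with *B. malayi* larvae were dosed for 5 days, 50 mg/kg ip or 250 mg/kg orally, as a 1% Tween 80 suspension. Screening followed the *A. viteae* scheme. Micro- and macrofilaricidal action and sterilization of surviving female worms were scored. Each dose used two to three animals, with at least duplicate confirmation.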

Mus musculus [5] = test: Antifilarial activity evaluated as percent of surviving Brugia malayi that were sterlized after an ip dose of 50 mg/kg (for 5 days); assay type: functional; conditions: route intraperitoneal
How it was run: (§3)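 Male Mastomys, 6 weeks old, each inoculated with 50 infective Brugia malayi larvae recovered from infected Aedes aegypti. Screening followed the A. viteae protocol, with a 1% Tween 80 suspension for 5 days at 50 mg/kg ip or 250 mg/kg orally. Micro- and macrofilaricidal action and sterilisation of surviving females were scored. Two to three animals per dose.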

Rattus norvegicus [6] = test: In vivo anti-filarial (mif-microfilaricidal) activity at an ip dose of 30 mg/kg (for 5 days) against Litomosoides carinii in cotton rats; assay type: functional; conditions: route intraperitoneal
How it was run: (§4)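 They received 30 mg/kg ip for 5 consecutive days as a 1% Tween 80 suspension. Blood microfilariae were counted before treatment and then weekly until day 42. Animals were then killed and adult worm condition scored.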

Rattus norvegicus [7] = test: (§5) In vivo anti-filarial (maf-macrofilaricidal) activity at an ip dose of 30 mg/kg (for 5 days) against Litomosoides carinii in cotton rats; assay type: functional; conditions: route intraperitoneal; how it was run: as §4
Acanthocheilonema viteae [8] = test: In vivo anti-filarial (mif-macrofilaricidal) activity at an oral dose of 200 mg/kg (for 5 days) against A. viteae in Mastomys coucha
Acanthocheilonema viteae [9] = test: In vivo anti-filarial (mif-microfilaricidal) activity at an ip dose of 200 mg/kg (for 5 days) against A. viteae in Mastomys coucha
Mus musculus [10] = test: In vivo anti-filarial (maf-macrofilaricidal) activity at an ip dose of 50 mg/kg (for 5 days) against Brugia malayi; assay type: functional; conditions: route intraperitoneal; how it was run: as §2
Mus musculus [11] = test: In vivo anti-filarial (mif-microfilaricidal) activity at an ip dose of 50 mg/kg (for 5 days) against Brugia malayi; assay type: functional; conditions: route intraperitoneal; how it was run: as §2
Rattus norvegicus [12] = test: Antifilarial activity evaluated as percent of surviving Litomosoides carinii in cotton rats that were sterlized after an ip dose of 30 mg/kg (for 5 days); assay type: functional; conditions: route intraperitoneal
How it was run: (§6)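 Cotton rats (Sigmodon hispidus), 6 weeks old, infected with Litomosoides carinii through the mite vector Liponyssus bacoti. Animals with ≥250 microfilariae/5 mm blood were used. Dosed 30 mg/kg ip for 5 consecutive days as a 1% Tween 80 suspension. Blood microfilariae were checked before treatment and weekly until day 42, when animals were killed and adult male and female worms examined.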

Mus musculus [13] = test: In vivo anti-filarial (mif-microfilaricidal) activity at an po dose of 250 mg/kg (for 5 days) against Brugia malayi; assay type: functional; how it was run: as §3
Mus musculus [14] = test: In vivo anti-filarial (mif-microfilaricidal) activity at an oral dose of 200 mg/kg (for 5 days) against A. viteae in Mastomys coucha; assay type: functional; how it was run: as §1
Rattus norvegicus [15] = test: as §5; assay type: functional; conditions: route intraperitoneal; how it was run: as §6; remark: listed apart in the source
Acanthocheilonema viteae [16] = test: In vivo anti-filarial (maf-macrofilaricidal) activity at an oral dose of 200 mg/kg (for 5 days) against A. viteae in Mastomys coucha
Rattus norvegicus [17] = test: In vivo anti-filarial (mif-microfilaricidal) activity at an ip dose of 75 mg/kg (for 5 days) against Litomosoides carinii in cotton rats; assay type: functional; conditions: route intraperitoneal
Mus musculus [18] = test: In vivo anti-filarial (maf-macrofilaricidal) activity at an ip dose of 100 mg/kg (for 5 days) against Brugia malayi; assay type: functional; conditions: route intraperitoneal
Mus musculus [19] = test: In vivo anti-filarial (mif-microfilaricidal) activity at an ip dose of 100 mg/kg (for 5 days) against Brugia malayi; assay type: functional; conditions: route intraperitoneal

In the case of `COC(=O)c1cc2c([nH]c3ccccc32)c(-c2cccc(Br)c2)n1`, the Activity (Acanthocheilonema viteae [1]) is reported as 100%, the Activity (Acanthocheilonema viteae [2]) is reported as 0% and the Activity (Acanthocheilonema viteae [3]) is reported as 84%.
With `COC(=O)c1cc2c([nH]c3ccccc32)c(-c2cccc(Cl)c2)n1` the Activity (Acanthocheilonema viteae [2]) was 0% and the Activity (Acanthocheilonema viteae [3]) was 81%.
`Cc1ccc(-c2[nH]c(CO)cc3c4ccccc4nc2-3)cc1` showed an Activity (Acanthocheilonema viteae [1]) of 40%, an Activity (Acanthocheilonema viteae [2]) of 0% and an Activity (Acanthocheilonema viteae [3]) of 0%.
For `COC(=O)c1cc2c([nH]c3ccccc32)c(-c2ccsc2)n1`, the Activity (Acanthocheilonema viteae [2]) was 0% and the Activity (Acanthocheilonema viteae [3]) was 60%.
`COC(=O)C1Cc2c([nH]c3ccccc23)C(c2ccc(F)cc2)N1` (stereo not given) was tested, and the Activity (Acanthocheilonema viteae [2]) was 0% and the Activity (Acanthocheilonema viteae [3]) was 25%.
`NC(=O)c1cc2c([nH]c3ccccc32)c(-c2ccsc2)n1` showed an Activity (Acanthocheilonema viteae [2]) of 0% and an Activity (Acanthocheilonema viteae [3]) of 89%.
For `COC(=O)C1Cc2c([nH]c3ccccc23)C(c2ccc(C)cc2)N1` (stereo not given), the Activity (Acanthocheilonema viteae [2]) was 0% and the Activity (Acanthocheilonema viteae [3]) was 90%.
For `OCc1cc2c([nH]c3ccccc32)c(-c2ccc(Cl)cc2)n1`, the Activity (Mus musculus [4]) was 56% and 69%, the Activity (Mus musculus [5]) was 85% and the Activity (Rattus norvegicus [6]) was 29%. It also gave an Activity (Acanthocheilonema viteae [1]) of 75%, an Activity (Rattus norvegicus [7]) of 95% and an Activity (Acanthocheilonema viteae [8]) of 94%. The Activity (Acanthocheilonema viteae [2]) was 76%, the Activity (Acanthocheilonema viteae [9]) was 0% and the Activity (Mus musculus [10]) was 62%. For the same compound, the Activity (Mus musculus [11]) was 0%, the Activity (Rattus norvegicus [12]) was 0% and the Activity (Acanthocheilonema viteae [3]) was 56%. For the same compound, the Activity (Mus musculus [13]) was 0%.
`COC(=O)c1cc2c([nH]c3ccccc32)c(-c2ccccc2F)n1` was tested, and the Activity (Acanthocheilonema viteae [2]) was 0% and the Activity (Acanthocheilonema viteae [3]) was 44%.
Compound `COC(=O)C1Cc2c([nH]c3ccccc23)C(c2ccsc2)N1` (stereo not given) has an Activity (Acanthocheilonema viteae [2]) of 0% and an Activity (Acanthocheilonema viteae [3]) of 57%.
Work on `COC(=O)c1cc2c([nH]c3ccccc32)c(-c2ccccc2Cl)n1` yielded an Activity (Acanthocheilonema viteae [2]) of 0% and an Activity (Acanthocheilonema viteae [3]) of 94%.
In the case of `NC(=O)c1cc2c([nH]c3ccccc32)c(-c2ccc(Cl)cc2)n1`, the Activity (Acanthocheilonema viteae [1]) is reported as 60%, the Activity (Acanthocheilonema viteae [2]) is reported as 0% and the Activity (Acanthocheilonema viteae [3]) is reported as 0%.
For `COC(=O)C1Cc2c([nH]c3ccccc23)C(c2ccc(Cl)cc2)N1` (stereo not given), the Activity (Acanthocheilonema viteae [1]) was 100%, the Activity (Acanthocheilonema viteae [2]) was 94% and the Activity (Acanthocheilonema viteae [3]) was 39%.
Work on `COC(=O)c1cc2c([nH]c3ccccc32)c(-c2cccs2)n1` yielded an Activity (Acanthocheilonema viteae [1]) of 0%, an Activity (Acanthocheilonema viteae [2]) of 62% and an Activity (Acanthocheilonema viteae [3]) of 45%.
`OCc1cc2c([nH]c3ccccc32)c(-c2ccc(F)cc2)n1` gave an Activity (Acanthocheilonema viteae [2]) of 0% and an Activity (Acanthocheilonema viteae [3]) of 75%.
`NC(=O)c1cc2c([nH]c3ccccc32)c(-c2cccc(Cl)c2)n1` was tested, and the Activity (Acanthocheilonema viteae [1]) was 50%, the Activity (Acanthocheilonema viteae [2]) was 84% and the Activity (Acanthocheilonema viteae [3]) was 0%.
`NC(=O)c1cc2c([nH]c3ccccc32)c(-c2cccs2)n1` was tested, and the Activity (Acanthocheilonema viteae [2]) was 93% and the Activity (Acanthocheilonema viteae [3]) was 0%.
`COC(=O)C1Cc2c([nH]c3ccccc23)C(c2cccc(Br)c2)N1` (stereo not given) showed an Activity (Acanthocheilonema viteae [2]) of 90% and an Activity (Acanthocheilonema viteae [3]) of 0%.
Work on `COC(=O)c1cc2c([nH]c3ccccc32)c(-c2ccc(C)cc2)n1` yielded an Activity (Acanthocheilonema viteae [2]) of 0% and an Activity (Acanthocheilonema viteae [3]) of 100%.
`NNC(=O)c1cc2c([nH]c3ccccc32)c(-c2ccsc2)n1` showed an Activity (Acanthocheilonema viteae [2]) of 91% and an Activity (Acanthocheilonema viteae [3]) of 0%.
Compound `COC(=O)C1Cc2c([nH]c3ccccc23)C(c2cccc(Cl)c2)N1` (stereo not given) has an Activity (Acanthocheilonema viteae [2]) of 0% and an Activity (Acanthocheilonema viteae [3]) of 50%.
For `COC(=O)C1Cc2c([nH]c3ccccc23)C(c2ccccc2Cl)N1` (stereo not given), the Activity (Rattus norvegicus [6]) was 0%, the Activity (Acanthocheilonema viteae [2]) was 0% and the Activity (Mus musculus [14]) was 0%. The Activity (Rattus norvegicus [15]) was 20%, the Activity (Rattus norvegicus [12]) was 88% and the Activity (Acanthocheilonema viteae [3]) was 93%. For the same compound, the Activity (Acanthocheilonema viteae [16]) was 0%.
For `COC(=O)c1cc2c([nH]c3ccccc32)c(-c2ccc(F)cc2)n1`, the Activity (Acanthocheilonema viteae [1]) was 67%, the Activity (Acanthocheilonema viteae [2]) was 0% and the Activity (Acanthocheilonema viteae [3]) was 56%.
`NC(=O)c1cc2c([nH]c3ccccc32)c(-c2ccccc2Cl)n1` was tested, and the Activity (Acanthocheilonema viteae [1]) was 100%, the Activity (Acanthocheilonema viteae [2]) was 44% and the Activity (Acanthocheilonema viteae [3]) was 86%.
Work on `NC(=O)c1cc2c([nH]c3ccccc32)c(-c2cccc(Br)c2)n1` yielded an Activity (Acanthocheilonema viteae [2]) of 0% and an Activity (Acanthocheilonema viteae [3]) of 69%.
`CCN(CC)C(=O)N1CCN(C)CC1.O=C(O)CC(O)(CC(=O)O)C(=O)O` [DIETHYLCARBAMAZINE CITRATE] showed an Activity (Acanthocheilonema viteae [2]) of 90%, an Activity (Rattus norvegicus [17]) of 90% and an Activity (Rattus norvegicus [15]) of 0%. It also gave an Activity (Mus musculus [18]) of 0%, an Activity (Mus musculus [19]) of 90% and an Activity (Acanthocheilonema viteae [3]) of 0%.
